Where only a bound is given, the exact number is not on record here.

Integrin alpha-V/beta-3, sequence (P05106 27-788 limits assumed): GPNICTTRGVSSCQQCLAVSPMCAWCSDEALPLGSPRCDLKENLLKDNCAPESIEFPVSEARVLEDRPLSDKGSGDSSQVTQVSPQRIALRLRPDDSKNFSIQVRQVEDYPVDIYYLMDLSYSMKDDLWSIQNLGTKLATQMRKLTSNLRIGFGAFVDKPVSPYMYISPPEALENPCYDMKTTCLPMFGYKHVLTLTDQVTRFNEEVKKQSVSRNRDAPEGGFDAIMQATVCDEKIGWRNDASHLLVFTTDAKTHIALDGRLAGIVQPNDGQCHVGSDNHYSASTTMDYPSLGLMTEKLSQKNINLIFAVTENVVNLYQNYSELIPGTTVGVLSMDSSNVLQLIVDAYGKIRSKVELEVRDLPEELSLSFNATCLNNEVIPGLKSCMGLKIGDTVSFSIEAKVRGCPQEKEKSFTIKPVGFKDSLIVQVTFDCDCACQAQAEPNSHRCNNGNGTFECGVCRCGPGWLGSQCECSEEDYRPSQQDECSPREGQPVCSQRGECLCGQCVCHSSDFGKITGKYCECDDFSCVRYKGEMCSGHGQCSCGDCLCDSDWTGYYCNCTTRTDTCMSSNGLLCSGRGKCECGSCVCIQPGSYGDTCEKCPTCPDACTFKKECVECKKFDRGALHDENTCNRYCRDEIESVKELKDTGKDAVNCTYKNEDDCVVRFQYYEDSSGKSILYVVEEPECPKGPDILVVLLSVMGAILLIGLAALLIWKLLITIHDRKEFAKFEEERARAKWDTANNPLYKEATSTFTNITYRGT
Integrin alpha-V/beta-3, sequence (P06756 31-889 limits assumed): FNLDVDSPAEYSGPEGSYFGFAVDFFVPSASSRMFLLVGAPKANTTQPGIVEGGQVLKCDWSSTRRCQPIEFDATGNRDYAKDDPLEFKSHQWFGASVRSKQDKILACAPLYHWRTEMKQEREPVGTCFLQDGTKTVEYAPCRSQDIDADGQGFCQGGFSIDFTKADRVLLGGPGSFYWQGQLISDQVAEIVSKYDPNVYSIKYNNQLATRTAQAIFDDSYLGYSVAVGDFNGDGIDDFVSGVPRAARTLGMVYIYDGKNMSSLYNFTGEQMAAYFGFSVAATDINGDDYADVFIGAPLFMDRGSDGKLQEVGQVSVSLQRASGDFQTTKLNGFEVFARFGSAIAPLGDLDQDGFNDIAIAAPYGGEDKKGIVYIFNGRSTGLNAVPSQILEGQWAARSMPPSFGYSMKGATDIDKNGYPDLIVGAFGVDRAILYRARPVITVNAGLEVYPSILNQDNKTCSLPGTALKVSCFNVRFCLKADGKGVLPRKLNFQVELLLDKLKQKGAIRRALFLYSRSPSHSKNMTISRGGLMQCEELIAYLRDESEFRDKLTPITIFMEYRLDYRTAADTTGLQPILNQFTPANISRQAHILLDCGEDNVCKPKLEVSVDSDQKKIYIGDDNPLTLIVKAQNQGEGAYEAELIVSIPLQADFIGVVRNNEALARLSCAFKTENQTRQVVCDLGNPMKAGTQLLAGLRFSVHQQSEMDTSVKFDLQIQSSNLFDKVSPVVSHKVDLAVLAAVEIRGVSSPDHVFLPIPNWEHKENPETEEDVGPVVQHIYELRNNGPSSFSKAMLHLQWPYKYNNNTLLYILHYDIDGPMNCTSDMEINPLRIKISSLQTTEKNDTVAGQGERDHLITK
Integrin alpha-V/beta-3, sequence (P06756 891-1048 limits assumed): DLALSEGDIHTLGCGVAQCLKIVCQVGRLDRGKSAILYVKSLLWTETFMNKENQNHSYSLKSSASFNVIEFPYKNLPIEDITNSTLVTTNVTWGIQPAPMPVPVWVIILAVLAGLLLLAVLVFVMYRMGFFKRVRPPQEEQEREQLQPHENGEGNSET
Integrin alpha-IIb/beta-3, sequence (P05106 27-788 limits assumed): as the sequence (P05106 27-788 limits assumed) above
Integrin alpha-IIb/beta-3, sequence (P08514 32-887 limits assumed): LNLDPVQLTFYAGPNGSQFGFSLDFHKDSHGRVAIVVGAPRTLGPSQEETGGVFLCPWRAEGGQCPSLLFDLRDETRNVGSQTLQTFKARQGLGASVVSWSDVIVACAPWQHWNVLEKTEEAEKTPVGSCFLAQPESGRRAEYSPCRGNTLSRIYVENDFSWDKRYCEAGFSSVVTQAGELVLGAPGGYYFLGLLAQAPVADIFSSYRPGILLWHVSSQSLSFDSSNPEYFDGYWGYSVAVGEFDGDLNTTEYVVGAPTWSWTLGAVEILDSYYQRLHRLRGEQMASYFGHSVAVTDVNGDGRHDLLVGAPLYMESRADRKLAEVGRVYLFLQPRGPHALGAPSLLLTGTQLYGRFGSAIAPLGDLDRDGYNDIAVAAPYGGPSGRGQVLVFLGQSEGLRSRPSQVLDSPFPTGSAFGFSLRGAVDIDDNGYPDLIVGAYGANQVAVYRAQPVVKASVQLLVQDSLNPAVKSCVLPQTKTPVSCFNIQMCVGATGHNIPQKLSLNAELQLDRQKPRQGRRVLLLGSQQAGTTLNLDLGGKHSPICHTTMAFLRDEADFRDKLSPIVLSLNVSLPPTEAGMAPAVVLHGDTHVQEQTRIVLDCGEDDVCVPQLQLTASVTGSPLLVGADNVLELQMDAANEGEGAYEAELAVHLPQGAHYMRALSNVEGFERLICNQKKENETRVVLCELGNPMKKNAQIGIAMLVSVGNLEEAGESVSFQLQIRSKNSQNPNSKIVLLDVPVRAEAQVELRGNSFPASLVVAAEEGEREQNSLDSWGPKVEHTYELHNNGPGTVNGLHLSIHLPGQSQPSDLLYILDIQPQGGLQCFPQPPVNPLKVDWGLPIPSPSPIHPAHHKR
Integrin alpha-IIb/beta-3, sequence (P08514 891-1039 limits assumed): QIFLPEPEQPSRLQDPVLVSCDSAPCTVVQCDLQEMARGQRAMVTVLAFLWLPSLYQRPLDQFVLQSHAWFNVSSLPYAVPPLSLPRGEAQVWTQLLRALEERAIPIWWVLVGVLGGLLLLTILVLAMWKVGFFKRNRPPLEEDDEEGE

One assay concerns the target Integrin alpha-IIb/beta-3 (Homo sapiens, UniProt P05106+P08514). Kind of assay: Inhibition of human alphaIIb-beta3 integrin in platelet aggregation assay.
By IC50 is commonly meant the concentration needed to halve the response being measured. The low end stands for higher potency, the high end for lower potency. `O=C(NC[C@H](NS(=O)(=O)c1ccccc1)C(=O)O)c1ccc(OCCC2CCNCC2)cc1` displayed an IC50 of 10 nM.

The next assay addresses Integrin alpha-V/beta-3 (Homo sapiens, UniProt P05106+P06756). Kind of assay: Inhibition of binding to human Vitronectin receptor (integrin alphaV-beta3). Format: protein-complex assay. The essentials: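 Scintillation proximity binding assay with lyophilized wheat germ agglutinin SPA beads. Receptor was αvβ3 integrin purified from HEK 293 cells overexpressing human recombinant αvβ3. Tracer was a 125I-labeled ligand, and test compounds were scored by displacement of its binding.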
`CCCCS(=O)(=O)N[C@@H](Cc1ccc(OCCCCC2CCNCC2)cc1)C(=O)O` [TIROFIBAN] returned an IC50 above 1000 nM.
The same measure, in the same setting: next, `Nc1cccc(CCc2ccc(C(=O)NC[C@H](NS(=O)(=O)c3ccccc3)C(=O)O)cc2)n1`: 0.08 nM.
On the same count and under the same terms, next, `N=C(N)NCCC[C@H](N)C(=O)NCC(=O)N[C@@H](CC(=O)O)C(=O)O`: above 10000 nM.
On the same count and under the same terms, next, `O=C(NC[C@H](NS(=O)(=O)c1ccccc1)C(=O)O)c1ccc(N2CCNCC2)cc1`: above 1000 nM.
On to `O=C(O)CC(NC(=O)CCCCc1ccc2c(n1)NCCC2)c1cncnc1` (stereo not drawn), for which the IC50 worked out at 3.3 nM.
Same read-out and setting: next, `O=C(NC[C@H](NS(=O)(=O)c1ccccc1)C(=O)O)c1ccc(OCCC2CCNCC2)cc1`: above 1000 nM; `CC1(C)[C@@H]2CC[C@@]1(CS(=O)(=O)N[C@@H](CNC(=O)c1ccc(CCc3ccc4c(n3)NCCC4)cc1)C(=O)O)C(=O)C2`: 0.11 nM.
